Assay results from ChEMBL document CHEMBL1177778, “One-pot multicomponent synthesis and anti-microbial evaluation of 2'-(indol-3-yl)-2-oxospiro(indoline-3,4'-pyran) derivatives” (2010).

How the values were obtained:
Assay type in all cases: functional
Details in all cases: for zone of inhibition at 100 µg/mL: read-out: DIZ
Aspergillus niger = experiment: Antimicrobial activity against Aspergillus niger at 100 ug/ml after 24 to 48 hrs by disk diffusion method
How it was run: (§1)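 Disc diffusion (cup plate) screen. Organism suspensions were applied to plates and incubated at 36 °C for 24–48 h in a sufficiently humid chamber, after which the zone of inhibition was read. Compounds were dissolved in DMSO as a stock solution and serially diluted to test solutions of 25, 50, 75, 100 and 150 µg/ml.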

[1] = test system: Staphylococcus epidermidis; experiment: Antimicrobial activity against Staphylococcus epidermidis at 100 ug/ml after 24 to 48 hrs by disk diffusion method; how it was run: as §1
Staphylococcus aureus = experiment: Antimicrobial activity against Staphylococcus aureus at 100 ug/ml after 24 to 48 hrs by disk diffusion method; how it was run: as §1
Bacillus subtilis = experiment: Antimicrobial activity against Bacillus subtilis at 100 ug/ml after 24 to 48 hrs by disk diffusion method; how it was run: as §1

Work on `CCCCN1C(=O)[C@@]2(C(C#N)=C(c3c[nH]c4ccccc34)OC(N)=C2C(=O)OCC)c2ccccc21` yielded a zone of inhibition at 100 µg/mL (Aspergillus niger) of 27 mm, a zone of inhibition at 100 µg/mL [1] of 14 mm and a zone of inhibition at 100 µg/mL (Staphylococcus aureus) of 16 mm. For the same molecule, the zone of inhibition at 100 µg/mL (Bacillus subtilis) was 17 mm.

For `Cn1cc(C2=C(C#N)[C@@]3(C(=O)c4cccc5cccc3c45)C(C#N)=C(N)O2)c2ccccc21`, the zone of inhibition at 100 µg/mL (Aspergillus niger) was 28 mm, the zone of inhibition at 100 µg/mL [1] was 38 mm and the zone of inhibition at 100 µg/mL (Staphylococcus aureus) was 39 mm. The zone of inhibition at 100 µg/mL (Bacillus subtilis) was 36 mm.

For `CCOC(=O)C1=C(N)OC(c2c(C)[nH]c3ccccc23)=C(C#N)[C@@]12C(=O)c1cccc3cccc2c13`, the zone of inhibition at 100 µg/mL (Aspergillus niger) was 26 mm, the zone of inhibition at 100 µg/mL [1] was 16 mm and the zone of inhibition at 100 µg/mL (Staphylococcus aureus) was 20 mm. It also gave a zone of inhibition at 100 µg/mL (Bacillus subtilis) of 18 mm.

In the case of `N#CC1=C(N)OC(c2c[nH]c3ccccc23)=C(C#N)[C@@]12C(=O)Nc1ccccc12`, the zone of inhibition at 100 µg/mL (Aspergillus niger) is reported as 28 mm, the zone of inhibition at 100 µg/mL [1] is reported as 30 mm and the zone of inhibition at 100 µg/mL (Staphylococcus aureus) is reported as 29 mm. For the same molecule, the zone of inhibition at 100 µg/mL (Bacillus subtilis) was 28 mm.

In the case of `CCOC(=O)CN1C(=O)[C@]2(C(C#N)=C(N)OC(c3c[nH]c4ccccc34)=C2C#N)c2ccccc21`, the zone of inhibition at 100 µg/mL (Aspergillus niger) is reported as 25 mm, the zone of inhibition at 100 µg/mL [1] is reported as 25 mm and the zone of inhibition at 100 µg/mL (Staphylococcus aureus) is reported as 24 mm. The zone of inhibition at 100 µg/mL (Bacillus subtilis) was 26 mm.

`CN1C(=O)[C@]2(C(C#N)=C(N)OC(c3c[nH]c4ccccc34)=C2C#N)c2ccccc21` was tested, and the zone of inhibition at 100 µg/mL (Aspergillus niger) was 27 mm, the zone of inhibition at 100 µg/mL [1] was 28 mm and the zone of inhibition at 100 µg/mL (Staphylococcus aureus) was 27 mm. It also gave a zone of inhibition at 100 µg/mL (Bacillus subtilis) of 26 mm.

With NYSTATIN the inhibition zone (IZ) (Aspergillus niger) was 28 mm.

Molecule `CCOC(=O)C1=C(N)OC(c2c[nH]c3ccccc23)=C(C#N)[C@@]12C(=O)N(C)c1ccccc12` has a zone of inhibition at 100 µg/mL (Aspergillus niger) of 23 mm, a zone of inhibition at 100 µg/mL [1] of 14 mm and a zone of inhibition at 100 µg/mL (Staphylococcus aureus) of 18 mm. For the same molecule, the zone of inhibition at 100 µg/mL (Bacillus subtilis) was 13 mm.

In the case of `O=C(N[C@H](CO)[C@H](O)c1ccc([N+](=O)[O-])cc1)C(Cl)Cl` [CHLORAMPHENICOL], the zone of inhibition at 100 µg/mL (Aspergillus niger) is reported as 25 mm, the zone of inhibition at 100 µg/mL [1] is reported as 31 mm and the zone of inhibition at 100 µg/mL (Staphylococcus aureus) is reported as 29 mm. The zone of inhibition at 100 µg/mL (Bacillus subtilis) was 32 mm.

In the case of `CCOC(=O)C1=C(N)OC(c2c[nH]c3ccccc23)=C(C#N)[C@@]12C(=O)c1cccc3cccc2c13`, the zone of inhibition at 100 µg/mL (Aspergillus niger) is reported as 27 mm, the zone of inhibition at 100 µg/mL [1] is reported as 18 mm and the zone of inhibition at 100 µg/mL (Staphylococcus aureus) is reported as 20 mm. It also gave a zone of inhibition at 100 µg/mL (Bacillus subtilis) of 17 mm.

With `CCOC(=O)C1=C(N)OC(c2c[nH]c3ccccc23)=C(C#N)[C@@]12C(=O)N(Cc1ccccc1)c1ccccc12` the zone of inhibition at 100 µg/mL (Aspergillus niger) was 24 mm, the zone of inhibition at 100 µg/mL [1] was 15 mm and the zone of inhibition at 100 µg/mL (Staphylococcus aureus) was 16 mm. It also gave a zone of inhibition at 100 µg/mL (Bacillus subtilis) of 14 mm.

`N#CC1=C(N)OC(c2c[nH]c3ccccc23)=C(C#N)[C@@]12C(=O)N(Cc1ccccc1)c1ccccc12` showed a zone of inhibition at 100 µg/mL (Aspergillus niger) of 24 mm, a zone of inhibition at 100 µg/mL [1] of 31 mm and a zone of inhibition at 100 µg/mL (Staphylococcus aureus) of 29 mm. The zone of inhibition at 100 µg/mL (Bacillus subtilis) was 30 mm.

Work on GENTAMICIN SULFATE yielded an inhibition zone (IZ) (Aspergillus niger) of 28 mm, an inhibition zone (IZ) [1] of 28 mm and an inhibition zone (IZ) (Staphylococcus aureus) of 26 mm. The inhibition zone (IZ) (Bacillus subtilis) was 30 mm.

Work on `Cc1[nH]c2ccccc2c1C1=C(C#N)[C@@]2(C(=O)c3cccc4cccc2c34)C(C#N)=C(N)O1` yielded a zone of inhibition at 100 µg/mL (Aspergillus niger) of 26 mm, a zone of inhibition at 100 µg/mL [1] of 16 mm and a zone of inhibition at 100 µg/mL (Staphylococcus aureus) of 20 mm. It also gave a zone of inhibition at 100 µg/mL (Bacillus subtilis) of 19 mm.

With `C=CCN1C(=O)[C@@]2(C(C#N)=C(c3c[nH]c4ccccc34)OC(N)=C2C(=O)OCC)c2ccccc21` the zone of inhibition at 100 µg/mL (Aspergillus niger) was 21 mm, the zone of inhibition at 100 µg/mL [1] was 13 mm and the zone of inhibition at 100 µg/mL (Staphylococcus aureus) was 18 mm. The zone of inhibition at 100 µg/mL (Bacillus subtilis) was 14 mm.

For `C#CCN1C(=O)[C@@]2(C(C#N)=C(c3c[nH]c4ccccc34)OC(N)=C2C(=O)OCC)c2ccccc21`, the zone of inhibition at 100 µg/mL (Aspergillus niger) was 25 mm, the zone of inhibition at 100 µg/mL [1] was 16 mm and the zone of inhibition at 100 µg/mL (Staphylococcus aureus) was 16 mm. The zone of inhibition at 100 µg/mL (Bacillus subtilis) was 17 mm.

`CCOC(=O)C1=C(N)OC(c2c[nH]c3ccccc23)=C(C#N)[C@@]12C(=O)Nc1ccccc12` showed a zone of inhibition at 100 µg/mL (Aspergillus niger) of 23 mm, a zone of inhibition at 100 µg/mL [1] of 18 mm and a zone of inhibition at 100 µg/mL (Staphylococcus aureus) of 18 mm. It also gave a zone of inhibition at 100 µg/mL (Bacillus subtilis) of 19 mm.

Work on `CCOC(=O)CN1C(=O)[C@@]2(C(C#N)=C(c3c[nH]c4ccccc34)OC(N)=C2C(=O)OCC)c2ccccc21` yielded a zone of inhibition at 100 µg/mL (Aspergillus niger) of 21 mm, a zone of inhibition at 100 µg/mL [1] of 10 mm and a zone of inhibition at 100 µg/mL (Staphylococcus aureus) of 14 mm. The zone of inhibition at 100 µg/mL (Bacillus subtilis) was 12 mm.

In the case of `CCOC(=O)C1=C(N)OC(c2cn(C)c3ccccc23)=C(C#N)[C@@]12C(=O)c1cccc3cccc2c13`, the zone of inhibition at 100 µg/mL (Aspergillus niger) is reported as 22 mm, the zone of inhibition at 100 µg/mL [1] is reported as 18 mm and the zone of inhibition at 100 µg/mL (Staphylococcus aureus) is reported as 19 mm. It also gave a zone of inhibition at 100 µg/mL (Bacillus subtilis) of 18 mm.

Molecule `N#CC1=C(N)OC(c2c[nH]c3ccccc23)=C(C#N)[C@@]12C(=O)c1cccc3cccc2c13` has a zone of inhibition at 100 µg/mL (Aspergillus niger) of 29 mm, a zone of inhibition at 100 µg/mL [1] of 39 mm and a zone of inhibition at 100 µg/mL (Staphylococcus aureus) of 38 mm. For the same molecule, the zone of inhibition at 100 µg/mL (Bacillus subtilis) was 40 mm.

With `C#CCN1C(=O)[C@]2(C(C#N)=C(N)OC(c3c[nH]c4ccccc34)=C2C#N)c2ccccc21` the zone of inhibition at 100 µg/mL (Aspergillus niger) was 25 mm, the zone of inhibition at 100 µg/mL [1] was 19 mm and the zone of inhibition at 100 µg/mL (Staphylococcus aureus) was 18 mm. The zone of inhibition at 100 µg/mL (Bacillus subtilis) was 20 mm.
